In ChEMBL document CHEMBL4513216, “Probing the Open Global Health Chemical Diversity Library for Multistage-Active Starting Points for Next-Generation Antimalarials” (ACS Infect Dis, 2020):

Experiment: Toxicity liver stage against HepG2, at 10uM
Type: cell-based
Parameters: test concentration 10 uM, cell line HepG2-A16-CD81EGFP
Conditions: human, HepG2-A16-CD81EGFP cells; read-out: INHIBITION
In short: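 Uninfected HepG2-A16-CD81EGFP cells, 3 × 10^3 per well, 1536-well, plated on prespotted compound at 10 μM final, parasite-free screening media added to match infected plates; puromycin 10 μM positive, DMSO 0.5% negative; run in parallel with 48 h PbLuc assay at 37 °C, 5% CO2; viability by CellTiter-Glo luminescence, normalized to controls.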

Compound	cytotoxicity at 10 µM [%]
COC(C(=O)NC1CC1)c1ccccc1 (stereo unspecified)	-3.73
CCOC(=O)c1cnn(-c2cc(Oc3ccccc3C)ncn2)c1N	15.8
COCCOc1ccc(NC(=O)N(CCO)C2CC2)cn1	-2.77
CC(C)(C)CN1CCN2C(=O)N(C3CCCCC3)C[C@H]2C1	4.91
CC1CCN(c2cc(-n3cnc(C(=O)N4CCSCC4)c3)ncn2)CC1	0.668
CC(=O)N1CC2(CCN(C(=O)c3ccc4c(c3)OCCO4)CC2)C1	-11.8
CC(=O)N1CCOCC2(CCCNC2)C1 (stereo unspecified)	0.081
CC(C)N1[C@H](CN2CCCC2)C[C@@H]2CN(Cc3cnn(C)c3)CC[C@@H]21	-147
CS(=O)(=O)N1CCOC2(CCCN(c3ncc(F)cn3)C2)C1 (stereo unspecified)	5.98
CN(C)CCNC(=O)c1cc(-c2cnc(N(C)C)nc2)cn1CC1CC1	-5.81
O=C(C1CCOCC1)N1CCO[C@H]2[C@H](OCC3CC3)CC[C@@H]21	2.61
Cc1nc(N2CCOCC2)nc2c1CCN(C(=O)C1CCCCC1)CC2	-0.152
CO[C@H]1CCN(c2ncccn2)[C@H]1Cc1ccccc1	-12.9
O=C1CCCN1CC1CN(C(=O)CC2CCCC2)Cc2nccn2C1 (stereo unspecified)	1.47
CNC(=O)c1cc2c(nc1NCC1CC1)CCN(S(=O)(=O)C1CC1)CC2	-13.3
Cc1ccccc1N1CC(c2nnc(N)s2)CC1=O (stereo unspecified)	-0.411
Cc1ccc(Cn2ccc(NS(C)(=O)=O)n2)cc1	-12.2
COc1ccc(C2CN(c3nc(C)cc(C)n3)CCN2C(C)=O)cc1 (stereo unspecified)	2.06
CC(=O)Nc1ccc(S(=O)(=O)N2CCOC(Cn3ccnc3)C2)cc1 (stereo unspecified)	0.166
CCn1nc(C)c(CN(CCCN(C)C)Cc2ccccn2)c1C	1.62
CC(C)NC(=O)C1CCc2nnc(CNC(=O)C3CC3)n21 (stereo unspecified)	4.9
Cc1cc(CC(=O)N2CCc3cc(Br)sc3C2)n[nH]1	10.2
CC(Cn1cccn1)NCc1cccc(C#N)c1 (stereo unspecified)	5.19

Compound	cytotoxicity at 10 µM [%]
COCC(=O)Nc1ccnc(OCCN(C)C)c1	-7.67
N#CCCCS(=O)(=O)NC(=O)c1ccccc1F	0.749
c1cnc2nc(N3CCc4c(ncn4C4CC4)C3)ccc2n1	6.47
CC(NC(=O)N1CCNC(=O)CC1)c1c(F)cccc1Cl (stereo unspecified)	-1.66
CN(CC(C)(CO)CO)C(=O)Nc1cc(F)cc(Cl)c1	-0.19
CC(=O)N(C)C(c1cccnc1)c1ccc(F)c(F)c1 (stereo unspecified)	-7.69
CCOc1nnc(CN2CCC(c3nc4ccccc4[nH]3)CC2)s1	-1.36
N#Cc1c(CN2CCCC2Cn2cncn2)cn2ccccc12 (stereo unspecified)	-2.49
COCCCN(Cc1ccncc1)c1ncc(C#N)cc1Cl	4.98
CCn1cc(NC(=O)NCCN2CCCc3ccccc32)cn1	2.96
Cc1noc(C)c1C(=O)NCC1CCCCN1Cc1ccccc1 (stereo unspecified)	-4.4
COC(=O)C1CCN(C(=O)Cn2ccc(-c3ccc(F)cc3)n2)CC1	-5.31
O=C(Cn1ccc(-c2ccccc2)n1)N1CCN(C(=O)C2CC2)CC1	-6.58
Cc1nn(C)c2ncc(NC(=O)N3CCNC(=O)C3)cc12	-5.81
CCc1[nH]ncc1C(=O)N1CCN(c2nc(C)cc(OC)n2)CC1	3.51
CN1N=C(C(=O)N2CCN(c3ncccn3)CC2)CCC1=O	3.62
CC(C)CC(NC(=O)c1cccc(F)c1F)C(=O)Nc1cc[nH]n1 (stereo unspecified)	-7.82
COC(=O)C(C)N(Cc1cc(=O)n(C)c(=O)n1C)C1CC1 (stereo unspecified)	-0.719
CCC(CNC(=O)NCc1cc[nH]n1)N1CCCC1 (stereo unspecified)	-3.65
CCC(C)C(=O)NCc1cc(Br)c(OC)c(OC)c1 (stereo unspecified)	2.42
Cc1nc(C2CCCN(C(=O)c3cnc(C)s3)C2)no1 (stereo unspecified)	4.31
CN(CC(=O)Nc1cc(CC2CCCCC2)n[nH]1)S(C)(=O)=O	3.44
CC(C)(C(=O)NCC(=O)N1CCCC1)c1ccccc1F	2.66

Compound	cytotoxicity at 10 µM [%]
CN(C)C(=O)CN1CCN(c2ccnc3c(F)ccc(F)c23)CC1	4.44
CCC(NC(=O)Nc1cc(F)c(OC)c(F)c1)c1noc(C)n1 (stereo unspecified)	-0.177
CCC(CNS(N)(=O)=O)Oc1ccccc1F (stereo unspecified)	3.01
Cc1cc(C)n(C2CN(CCc3ccncc3)C2)n1	-1.12
CC(C)Oc1ccccc1CNC(=O)c1[nH]ncc1Br	17.5
COc1cc(C)c(C(C)Nc2ncc(C(N)=O)cc2Cl)cc1OC (stereo unspecified)	2.76
Cc1cc(C(=O)N(CC(C)C)CC(O)c2ccc(F)cc2)[nH]n1 (stereo unspecified)	-10.2
CC(C)CCC(C)NC(=O)c1ccc(OCC(N)=O)cc1 (stereo unspecified)	-3.59
Cc1cc(CNC(=O)C2CCCCN2C(=O)OC(C)(C)C)no1 (stereo unspecified)	4.91
O=C1CN(Cc2nnc(-c3ccccc3Br)o2)CCN1	9.35
CN(Cc1ccc(Cl)c(Cl)c1)C(=O)CNC(N)=O	-8.87
CNC(=O)CCNC(=O)c1cccc(Cn2nc(C)cc2C)c1	-16.6
CCN1CCN(S(=O)(=O)N2CCC(OC)CC2)[C@H]2CS(=O)(=O)C[C@H]21	-1.6
Cc1nc(CN2CCC(c3cc(N4CCCC4)ncn3)CC2)cs1	-159
CCC1CN(C(=O)c2ccc(O)c(C)c2)CCN1C(C)C (stereo unspecified)	1.68
O=C(CSC(F)(F)F)N1CCC2(CCCN(C3CCOCC3)C2=O)C1 (stereo unspecified)	-128
O=C(O)C1(Cc2cccc(Cl)c2)CCCN(c2ncnc3[nH]ccc23)C1 (stereo unspecified)	3.63
CCN1CCN(S(=O)(=O)N2CCCC2)[C@H]2CS(=O)(=O)C[C@H]21	-4.14
COCc1nc(CN2CC(Cc3ccccc3)CC2=O)no1 (stereo unspecified)	-12.8
COc1nccc(N2CC[C@H](N3CCOCC3)[C@H](CCCO)C2)c1C#N	-148
CCc1cnc(C)nc1N1CCN(Cc2ccc(-c3cc[nH]n3)o2)CC1	-0.898
CCN1CCc2[nH]cnc2C12CCN(c1ncc(C(=O)O)cc1Cl)CC2	1.46
CS(=O)(=O)N1CCC2(CCCN(CCCc3ccccc3)C2=O)C1 (stereo unspecified)	2.46

Compound	cytotoxicity at 10 µM [%]
COc1cc(N2C[C@@H](C)[C@](O)(C3CC3)C2)nc(N)n1	0.929
COCC(=O)N1CCC(Oc2cccc(C)c2)CC1	-4.25
CC(C)NC1CCCc2nc(-c3ccccc3)ncc21 (stereo unspecified)	16.1
CC(C)c1cnc(N2C[C@H](CO)C[C@H](CN3CCOCC3)C2)nc1	-7.45
O=C(C1CCOC1)N1CCC(Cn2cc(-c3ccsc3)nn2)CC1 (stereo unspecified)	-0.039
CCOCCn1nc(C)cc1C(=O)N1C[C@@H](C)[C@](O)(C2CC2)C1	-3.9
CCC(CO)N(Cc1cccs1)C(=O)CSC (stereo unspecified)	4.78
Cc1cccc(CN2CCN(C(=O)[C@@H]3CSCN3C)CC2)c1	-8.56
CN(C)CCN1CC(C(=O)N2CCC(c3nccn3C)CC2)CC1=O (stereo unspecified)	-7.2
O=C(NCCCc1ccccn1)c1cn(CCN2CCNCC2)nn1	-3.54
COc1ccc(NC(=O)CCN2CC=C(c3cnn(C)c3)CC2)cc1Cl	6.64
O=c1[nH]c(NC2CCCC2)nc2nccc(-c3ccco3)c12	0.74
N#Cc1ccc(F)c(CN2CCCCC2Cn2cccn2)c1 (stereo unspecified)	-0.674
O=C(CCc1ccco1)N1CCC(Nc2cccnn2)CC1	-20.3
CCN(CC)C(=O)Cn1ccc2cc(NC(C)=O)ccc21	-10.2
Cc1ncc(CN2CCCN(Cc3noc(C4CC4)n3)CC2)s1	-8.57
CC(=O)N(Cc1ncc(C)o1)C1CCN(CCc2cnn(C)c2)C1 (stereo unspecified)	0.742
Cc1nnc(NC(=O)CN2CCCC2c2noc(C(C)C)n2)s1 (stereo unspecified)	-9.05
CCN1CCC(NC(=O)CN2CCCCC2Cn2cncn2)CC1 (stereo unspecified)	3.27
OC(CN1CCC(CNCc2ccccn2)CC1)c1ccccc1 (stereo unspecified)	-2.15
COc1ccccc1C(=O)N1CCN(C(=O)Cc2ccccn2)CC1	-7.57
Cc1cc(C)n(CC2CN(Cc3noc(C4CC4)n3)CCO2)n1 (stereo unspecified)	2.79
Cn1cnnc1C1CCCN(C(=O)COc2ccccc2Cl)C1 (stereo unspecified)	-14.2

Compound	cytotoxicity at 10 µM [%]
Cc1cc(CN(C)C(=O)NC2CCC(O)CC2)no1 (stereo unspecified)	-0.252
Cc1cc(CN(C)C(=O)NC2CCCC2)no1	-5.85
O=C(Nc1ccccn1)N(CCO)Cc1ccsc1	2.12
Cc1ccc(-c2ncc(C(=O)NCCS(N)(=O)=O)s2)c(C)c1	-10.7
O=C(CCCOc1ccc(F)cc1)N1CCCC(n2cccn2)C1 (stereo unspecified)	4.23
C[C@@H]1CN(Cc2ccccn2)C[C@]12CCN(Cc1cccnc1)C2=O	-4.54
c1cnc(N2CCCC3(CN(CC4CCOCC4)CCO3)C2)cn1 (stereo unspecified)	0.37
c1cncc(O[C@H]2CC[C@H]3[C@H]2OCCN3C2CCCC2)c1	-6.05
CN1CC(=O)N(c2ccccc2)CC12CCN(Cc1nccs1)C2 (stereo unspecified)	3.33
c1cncc(CN2CCO[C@H]3[C@H](OCCN4CCCC4)CC[C@@H]32)c1	3.36
Cc1nc(CN2CCC3(CCCN(Cc4ccncc4)C3)C2=O)cs1 (stereo unspecified)	1.38
O=c1ccc2c(n1Cc1ccncc1)CCN(Cc1ccoc1)CC2	-149
Cc1cccc(C(=O)N2C[C@@H]3CCN(C(C)C)C[C@@H]3C2)c1	-2.16
Cn1cccc1C(=O)NCc1cn2c(n1)CN(Cc1ccccn1)CC2	-115
Cc1cccc(CN2CCOCC3(CCN(C4CCOCC4)C3)C2)c1 (stereo unspecified)	-0.819
CCCN1C[C@@H]2CC[C@H]1CN(Cc1cccc(O)c1)C2	-122
CN(C)C(=O)[C@H]1C[C@H]2CN(C(=O)NCC3CCCCC3)C[C@@H]1O2	-0.572
COC1C[C@@H]2CN(C(=O)c3cc4ccc(F)cc4[nH]3)C[C@@H]2C1 (stereo partly specified)	2.93
CS(=O)(=O)CCC(=O)N1C[C@H]2CC[C@@H](C1)N(Cc1ccccc1)C2=O	-0.0119
